In ChEMBL document CHEMBL1150353, “Development of novel antiatherogenic biaryls: design, synthesis, and reactivity” (2008) one finds Activity data, which are given here for nine compounds.

The source made the active and inactive calls. The calls are words filed in the database; no cut-off is given here.

Assay [1] in a line: Antioxidant activity in HMEC1 cells assessed as inhibition of LDL oxidation at 10 uM after 6 hrs by TBARS assay relative to control. It counts as functional, Homo sapiens, HMEC-1. More on the design: scale not given: the % may be the effect or the level left. In outline: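 HMEC-1 (sparse proliferative) in serum-free RPMI-1640 with native LDL 100 µg apoB/mL and CuSO4 1 µM, 37 °C, 6 h; compounds added from DMSO (<0.1% final) at 10 µM just before oxidation, in duplicate. TBARS in medium measured fluorimetrically; expressed as % of TBARS with cells and no agent.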

The test system of assay [2] is HMEC-1. Nature of the assay: Protection against oxidized LDL-induced cytotoxicity in HMEC1 cells assessed as residual cell viability after 24 hrs by MTT assay relative to control. It counts as functional, Homo sapiens. In outline: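 HMEC-1 exposed 6 h at 37 °C to native LDL (100 µg apoB/mL) with 1 µM CuSO4 in serum-free RPMI, with or without agent (10 µM, DMSO <0.1%); toxicity of the cell-oxidized LDL read by MTT after 24 h, as % of unstimulated cells kept in fresh RPMI without LDL or antioxidant.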

Another assay concerns U-937. Nature of the assay: Inhibition of foam cell formation in LDL exposed human U937 cells assessed as accumulation of red O-stained lipid droplets at 10 uM for 14 hrs by nile red fluorescence assay. It counts as functional, cell-based. In a few lines: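 U937 grown in RPMI with 10% FCS were used at subconfluence. They were incubated for 14 h in fresh RPMI containing native LDL (100 µg/mL), 1 µM CuSO₄ and agent (10 µM). Cells were fixed in 10% paraformaldehyde, stained with 0.5 µg/mL Nile Red, scraped and read fluorometrically (ex 460/em 550 nm). Parallel slides were stained with oil red O and hematoxylin and examined microscopically. Data are the mean of three experiments.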

For assay [3], the system named is HMEC-1. Put plainly: (§1) Cytoprotective activity against ultraviolet irradiation oxidized LDL-induced cytotoxicity in HMEC1 cells assessed as residual cell survival at 10 uM for 24 hrs by MTT assay relative to control. It counts as functional. Conditions: Homo sapiens. In outline:
(§2)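 HMEC-1 were exposed to UV-C-oxidized LDL. LDL at 2 mg apoB/mL with 2 µmol/L CuSO₄ was irradiated for 2 h at 254 nm, then added to the medium at 200 µg apoB/mL together with the compound. MTT viability was read after 24 h, as % of unstimulated cells in LDL-free medium. Each value is the mean of four determinations.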

Assay [4] has as its system HMEC-1. Nature of the assay: Inhibition of 4-hydroxynonenal-induced carbonyl stress in HMEC1 cells assessed as prevention of increase in carbonylated protein level at 10 uM relative to control. The class given is functional, cell-based. Conditions: Homo sapiens. In a few lines: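 HMEC-1 were incubated overnight with 50 µM 4-HNE in FCS-free RPMI-1640 with the compound, then washed, scraped and pelleted. Protein was derivatized for 1 h at room temperature with 0.1% DNPH in 2 M HCl, precipitated with TCA, and washed with ethanol/ethyl acetate. It was dissolved in 8 M guanidine buffer (pH 7.4) and read at 365 nm. Results are % of unstimulated control, mean of four experiments.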

For assay [5], the system named is HMEC-1. Put plainly: Cytoprotective activity against ultraviolet irradiation oxidized LDL and 4-hydroxynonenal-induced cytotoxicity in HMEC1 cells assessed as cell survival at 10 uM after 24 hrs relative to control. The class given is functional, cell-based. To be noted: Homo sapiens. In a few lines:
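HMEC-1 were exposed to 4-HNE added directly to the medium, or to UV-oxidized LDL. For the oxidized LDL, LDL at 2 mg apoB/mL with 2 µmol/L CuSO₄ was irradiated with UV-C (254 nm) for 2 h and then added at 200 µg apoB/mL. Compounds were present during exposure. Viability was read by MTT after 24 h, as % of cells in LDL-free medium. Each value is the mean of four determinations.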

The nature of assay [6]: as §1. It counts as functional, Homo sapiens, HMEC-1. In outline: as §2

Turning to `CC(C)(Sc1cc(C(C)(C)C)c(O)c(C(C)(C)C)c1)Sc1cc(C(C)(C)C)c(O)c(C(C)(C)C)c1` [PROBUCOL], the Activity was determined as 10% in assay [1] and 92% in the assay with HMEC-1 [2].

Turning to `Cc1c(C)c2c(c(C)c1O)CC[C@@](C)(CCC[C@H](C)CCC[C@H](C)CCCC(C)C)O2` [ALPHA-TOCOPHEROL], the values for the Activity (in assay [1]; with HMEC-1 [2]) were 55% and 29%, respectively.

For the compound `CCOP(=O)(/C=C/c1cc(OC)c(O)c(-c2cc(/C=N/NC(=O)c3ccncc3)cc(OC)c2O)c1)OCC`, the values for the Activity (in assay [1]; with HMEC-1 [2]) were 67.5% and 31.2%, respectively.

As for `CCOP(=O)(/C=C/c1cc(OC)c(O)c(-c2cc(/C=C/P(=O)(OCC)OCC)cc(OC)c2O)c1)OCC`, the Activity in assay [1] came to 67.4%; with HMEC-1 [2], 66%. Moreover, the result in the assay with U-937 was Active.

For the compound `CCOP(=O)(/C=C/c1cc(OC)c(O)c(-c2cc(/C=N/Nc3nncc4ccccc34)cc(OC)c2O)c1)OCC.Cl`, the Activity was 4.1% in assay [1] and 61.2% with HMEC-1 [2]. Also, the result with HMEC-1 [3] was Active.

Regarding `COc1cc(/C=N/Nc2nncc3ccccc23)cc(-c2cc(/C=N/Nc3nncc4ccccc34)cc(OC)c2O)c1O.Cl`, the result in the assay on HMEC-1 [4], in the assay with U-937 and in the assay on HMEC-1 [5] was Active. The Activity in assay [1] was 2.8%; with HMEC-1 [2], 82%; in assay [6], 80%.

As for `CCOP(=O)(/C=C/c1cc(OC)c(O)c(-c2cc(C=O)cc(OC)c2O)c1)OCC`, the Activity was determined as 67.5% in assay [1] and 63.5% in the assay with HMEC-1 [2].

As for `COc1cc(/C=N/NC(=O)c2ccncc2)cc(-c2cc(/C=N/NC(=O)c3ccncc3)cc(OC)c2O)c1O`, in the assay on HMEC-1 [4], the outcome was inactive. The Activity is given as 83% in assay [1] and 13.5% in the assay on HMEC-1 [2].

For `COc1cc(C=O)cc(-c2cc(C=O)cc(OC)c2O)c1O`, the Activity in assay [1] came out at 86.2%; in the assay on HMEC-1 [2], 40.5%.
